Assay results taken from ChEMBL document CHEMBL1155233, “Structure mechanism insights and the role of nitric oxide donation guide the development of oxadiazole-2-oxides as therapeutic agents against schistosomiasis” (J Med Chem, 2009).
Calls of active or inactive are those of the source. The rule behind the calls is not given here.

Key:
Schistosoma mansoni [1] = assay: Antischistosomal activity against Schistosoma mansoni assessed as parasite killing after 2 hrs; assay type: functional, organism-based
Method in brief: (§1)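 Cultured ex vivo worms were exposed to 10 μM compound. Worm effects were scored by visual examination at time points over a 72 h time-course.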

Schistosoma mansoni [2] = assay: Antischistosomal activity against Schistosoma mansoni assessed as induction of parasite mortality after 72 hrs; assay type: functional; parameters: concentration or dose not given beside the values; method in brief: as §1
Schistosoma mansoni [3] = assay: Antischistosomal activity against Schistosoma mansoni assessed as induction of parasite mortality after 16 hrs; assay type: functional; parameters: concentration or dose not given beside the values; method in brief: as §1
Schistosoma mansoni [4] = assay: Antischistosomal activity against Schistosoma mansoni assessed as parasite killing after 4 hrs; assay type: functional; method in brief: as §1
Schistosoma mansoni [5] = assay: Antischistosomal activity against Schistosoma mansoni assessed as induction of parasite mortality after 48 hrs; assay type: functional; parameters: concentration or dose not given beside the values; method in brief: as §1
Schistosoma mansoni [6] = assay: Antischistosomal activity against Schistosoma mansoni assessed as induction of parasite mortality after 24 hrs; assay type: functional; parameters: concentration or dose not given beside the values; method in brief: as §1
Schistosoma mansoni [7] = assay: Antischistosomal activity against Schistosoma mansoni assessed as induction of parasite mortality after 8 hrs; assay type: functional; parameters: concentration or dose not given beside the values; method in brief: as §1
[8] = target: T1, Glutathione reductase, mitochondrial (Homo sapiens, UniProt P00390); assay: Inhibition of human recombinant GR after 15 mins in presence of NADPH
T1 sequence (P00390 whole entry): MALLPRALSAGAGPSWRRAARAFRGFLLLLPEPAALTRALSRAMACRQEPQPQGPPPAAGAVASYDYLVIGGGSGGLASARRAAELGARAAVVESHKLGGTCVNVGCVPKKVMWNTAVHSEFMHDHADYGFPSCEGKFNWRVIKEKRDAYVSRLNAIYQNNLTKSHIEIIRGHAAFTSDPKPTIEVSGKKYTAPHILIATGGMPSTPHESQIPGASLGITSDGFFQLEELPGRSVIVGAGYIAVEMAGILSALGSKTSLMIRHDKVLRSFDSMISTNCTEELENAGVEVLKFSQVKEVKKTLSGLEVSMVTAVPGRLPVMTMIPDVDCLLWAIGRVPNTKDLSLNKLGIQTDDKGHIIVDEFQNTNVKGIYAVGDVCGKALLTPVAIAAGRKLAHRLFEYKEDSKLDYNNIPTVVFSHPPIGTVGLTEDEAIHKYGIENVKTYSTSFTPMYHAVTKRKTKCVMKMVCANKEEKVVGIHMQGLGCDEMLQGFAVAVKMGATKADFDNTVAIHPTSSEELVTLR

[9] = target: T2, Thioredoxin glutathione reductase (Schistosoma mansoni, UniProt Q962Y6); assay: Inhibition of Schistosoma mansoni TGR
T2 sequence (Q962Y6 whole entry): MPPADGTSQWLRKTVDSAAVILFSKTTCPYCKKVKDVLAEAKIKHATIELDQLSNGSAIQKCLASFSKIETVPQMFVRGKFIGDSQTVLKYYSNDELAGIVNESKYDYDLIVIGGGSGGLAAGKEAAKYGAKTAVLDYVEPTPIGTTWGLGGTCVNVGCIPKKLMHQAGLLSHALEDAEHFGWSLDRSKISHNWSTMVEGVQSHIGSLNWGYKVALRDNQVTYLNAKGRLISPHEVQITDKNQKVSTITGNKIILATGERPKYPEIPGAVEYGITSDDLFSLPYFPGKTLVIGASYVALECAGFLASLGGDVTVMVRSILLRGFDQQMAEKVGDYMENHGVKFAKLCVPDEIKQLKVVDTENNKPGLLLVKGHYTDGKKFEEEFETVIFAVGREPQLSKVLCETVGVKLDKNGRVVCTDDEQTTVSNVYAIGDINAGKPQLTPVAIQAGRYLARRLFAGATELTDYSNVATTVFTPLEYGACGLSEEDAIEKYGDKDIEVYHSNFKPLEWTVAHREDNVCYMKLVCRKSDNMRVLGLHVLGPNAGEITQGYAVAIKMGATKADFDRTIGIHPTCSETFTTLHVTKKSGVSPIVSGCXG

[10] = target: T3, Thioredoxin reductase 1, cytoplasmic (Rattus norvegicus, UniProt O89049); assay: Inhibition of rat recombinant TrxR1 after 10 mins
T3 sequence (O89049 whole entry): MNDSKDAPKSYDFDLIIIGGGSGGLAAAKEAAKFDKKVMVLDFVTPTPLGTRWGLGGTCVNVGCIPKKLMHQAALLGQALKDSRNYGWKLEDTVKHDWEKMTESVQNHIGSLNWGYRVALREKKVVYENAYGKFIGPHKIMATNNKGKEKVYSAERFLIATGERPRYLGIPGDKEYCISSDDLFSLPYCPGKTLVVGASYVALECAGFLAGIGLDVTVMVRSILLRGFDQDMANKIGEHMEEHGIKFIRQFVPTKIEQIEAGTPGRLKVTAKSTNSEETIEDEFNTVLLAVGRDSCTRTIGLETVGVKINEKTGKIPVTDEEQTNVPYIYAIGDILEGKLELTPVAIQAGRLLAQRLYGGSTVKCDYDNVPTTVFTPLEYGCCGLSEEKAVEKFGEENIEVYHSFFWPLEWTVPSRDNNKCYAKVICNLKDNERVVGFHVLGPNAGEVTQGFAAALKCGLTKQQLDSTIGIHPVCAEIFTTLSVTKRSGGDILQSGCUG

[11] = Induction of nitric oxide release at 10 uM in presence of cysteine; assay type: physicochemical
[12] = Induction of nitric oxide release at 10 uM in presence of Schistosoma mansoni recombinant TGR and NADPH; assay type: functional
[13] = Induction of nitric oxide release at 10 uM in presence of Schistosoma mansoni recombinant TGR; assay type: functional
[14] = Metabolic stability in human liver microsomes assessed as compound remaining over 60 mins in absence of NADPH; assay type: ADME, Microsome; conditions: read-out: Stability
[15] = Reactivity with cysteine at 0.1 mM in 0.1M phosphate buffer assessed as amount of compound unreacted by HPLC
Schistosoma mansoni [16] = assay: Antischistosomal activity against Schistosoma mansoni assessed as induction of parasite sluggish movement after 16 hrs; assay type: functional, organism-based; method in brief: as §1

Row | Compound | Activity (Schistosoma mansoni [1]) | Activity (Schistosoma mansoni [2]) | Activity (Schistosoma mansoni [3]) | Activity (Schistosoma mansoni [4]) | Activity (Schistosoma mansoni [5]) | Activity (Schistosoma mansoni [6]) | Activity (Schistosoma mansoni [7]) | IC50 [8] [µM] | IC50 [9] [µM] | IC50 [10] [µM] | Activity [11] [%] | Activity [12] [%] | Activity [13] [%] | remaining at 1 h [14] [%] | Activity [15] | Activity (Schistosoma mansoni [16])
1 | N#Cc1c(-c2cccc(O)c2)no[n+]1[O-] | inactive | inactive | inactive | inactive | inactive | inactive | – | – | – | – | – | – | – | – | – | –
2 | NC(=O)c1c(-c2ccccc2)no[n+]1[O-] | inactive | 100% | 27% | inactive | 100% | 60% | 12% | > 50 | 17.8 | > 400 | – | – | – | – | – | –
3 | COc1ccccc1-c1no[n+]([O-])c1C#N | inactive | 60% | 11% | inactive | 50% | 40% | – | – | – | – | – | – | – | – | – | –
4 | COc1ccc(-c2no[n+]([O-])c2C#N)cc1 | inactive | 100% | 10% | inactive | 60% | 29% | inactive | > 50 | – | > 400 | 55 | 10 | 2 | – | – | –
5 | N#Cc1c(-c2cccc(Br)c2)no[n+]1[O-] | inactive | 100% | 39% | inactive | 100% | 100% | 20% | > 50 | – | 150 | 70 | 19 | 2 | – | – | –
6 | N#Cc1c(-c2csc(-c3no[n+]([O-])c3C#N)c2)no[n+]1[O-] | inactive | – | – | – | – | – | – | – | – | – | – | – | – | 52 | – | –
7 | N#Cc1c(-c2ccc(C(F)(F)F)cc2)no[n+]1[O-] | inactive | 100% | 20% | inactive | 80% | 64% | 12% | 45.3 | – | < 12.5 | 80 | 22 | 2 | – | – | –
8 | N#Cc1c(-c2ccc(F)cc2)no[n+]1[O-] | inactive | 100% | 15% | inactive | 100% | 72% | 5% | > 50 | – | 300 | 50 | 13 | < 1 | – | – | –
9 | N#Cc1c(C(=O)c2cccs2)no[n+]1[O-] | inactive | inactive | inactive | inactive | inactive | inactive | inactive | – | 0.063 | – | – | – | – | – | Active | –
10 | COc1cccc(-c2no[n+]([O-])c2C#N)c1 | inactive | 20% | inactive | inactive | 12% | 7% | inactive | > 50 | – | > 400 | 52 | 9 | 2 | – | – | –
11 | N#Cc1c(-c2cccc([N+](=O)[O-])c2)no[n+]1[O-] | inactive | 21% | – | inactive | 15% | 10% | inactive | > 50 | – | 150 | 72 | 16 | 2 | – | – | Active
12 | N#Cc1c(-c2ccc(Cl)cc2)no[n+]1[O-] | inactive | 100% | – | inactive | 60% | 42% | inactive | > 50 | – | > 400 | 61 | 16 | 2 | – | – | Active
13 | N#Cc1c(-c2cccc(C(F)(F)F)c2)no[n+]1[O-] | inactive | 100% | 25% | inactive | 100% | 54% | 7% | > 50 | – | 250 | 78 | 20 | 2 | – | – | –
14 | N#Cc1c(-c2ccco2)no[n+]1[O-] | inactive | 100% | 40% | inactive | 100% | 70% | 10% | > 50 | 2.8 | 350 | 60 | 16 | 2 | – | – | –
15 | COc1cc(-c2no[n+]([O-])c2C#N)cc(OC)c1OC | inactive | 75% | – | inactive | 70% | 40% | 7% | > 50 | – | 150 | 20 | 8 | < 1 | – | – | Active
16 | N#Cc1no[n+]([O-])c1-c1ccccc1 | – | – | – | – | – | – | – | – | – | – | 10 | 5 | < 1 | – | Active | –
17 | N#Cc1nonc1-c1ccccc1 | – | – | – | – | – | – | – | – | – | – | 7 | 3 | < 1 | – | – | –
18 | O=C(O)c1c(-c2ccccc2)no[n+]1[O-] | inactive | inactive | inactive | inactive | inactive | inactive | inactive | > 50 | 0.63 | > 400 | 10 | 7 | 2 | – | – | –
19 | O=C(c1cccs1)c1no[n+]([O-])c1C(=O)c1cccs1 | inactive | inactive | inactive | inactive | inactive | inactive | inactive | – | 0.04 | – | – | – | – | – | Active | –
20 | [O-][n+]1onc(-c2ccccc2)c1CO | – | – | – | – | – | – | – | > 50 | – | > 400 | – | – | – | – | – | –
21 | Cc1ccc(-c2no[n+]([O-])c2C#N)cc1 | inactive | 70% | 15% | inactive | 55% | 50% | inactive | > 50 | – | > 400 | 58 | 15 | 1 | – | – | –
